Results taken from ChEMBL document CHEMBL3297671, “Identification and bioactivity of 3-epi-xestoaminol C isolated from the New Zealand brown alga Xiphophora chondrophylla” (J Nat Prod, 2014).
≈ marks a conversion by molar mass, not a printed value. Calls of active or inactive are those of the source. The rule behind the calls is not given here.

Key:
[1] = system: Pseudomonas aeruginosa; assay: Antimicrobial activity against Pseudomonas aeruginosa PAO1 assessed as compound level causing less than 2% growth after 16 hrs by serial dilution method; type: functional
[2] = system: Pseudomonas aeruginosa; assay: Antimicrobial activity against Pseudomonas aeruginosa PAO1 after 16 hrs by serial dilution method; type: functional, organism-based
[3] = system: Escherichia coli; assay: Antimicrobial activity against Escherichia coli ATCC 25922 assessed as compound level causing less than 2% growth after 16 hrs by serial dilution method; type: functional; conditions: ATCC 25922, 16 h
[4] = system: Staphylococcus aureus; assay: Antimicrobial activity against Staphylococcus aureus ATCC 25923 assessed as compound level causing less than 2% growth after 16 hrs by serial dilution method; type: functional; conditions: ATCC 25923, 16 h
Outline: (§1)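 Values are read from dose-response curves. No IC50 is calculated where the curve is too steep.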

[5] = system: Staphylococcus aureus; assay: Antimicrobial activity against Staphylococcus aureus ATCC 25923 after 16 hrs by serial dilution method; type: functional, organism-based; conditions: ATCC 25923, 16 h
[6] = system: Escherichia coli; assay: Antimicrobial activity against Escherichia coli ATCC 25922 after 16 hrs by serial dilution method; type: functional, organism-based; conditions: ATCC 25922, 16 h
[7] = system: Saccharomyces cerevisiae; assay: Antimicrobial activity against Saccharomyces cerevisiae after 16 hrs by serial dilution method; type: functional, organism-based; outline: as §1
[8] = system: Saccharomyces cerevisiae; assay: Antimicrobial activity against Saccharomyces cerevisiae assessed as compound level causing less than 2% growth after 16 hrs by serial dilution method; type: functional; outline: as §1
[9] = Cytotoxicity against human HEK cells assessed as compound level causing less than 2% growth after 48 hrs by MTT assay; type: functional, HEK293
[10] = system: HL-60; assay: Cytotoxicity against human HL60 cells after 48 hrs by MTT assay; type: functional, cell-based; conditions: HL-60, 48 h
[11] = Cytotoxicity against human HEK cells after 48 hrs by MTT assay; type: functional, cell-based; conditions: HEK293, 48 h
[12] = system: HL-60; assay: Cytotoxicity against human HL60 cells assessed as compound level causing less than 2% growth after 48 hrs by MTT assay; type: functional

| Compound | MIC ([1]; PAO1, 16 h) [µM] | IC50 ([2]; Pseudomonas aeruginosa, PAO1, 16 h, read-out: IC50) [µM] | MIC [3] [µM] | MIC [4] [µM] | IC50 [5] [µM] | IC50 [6] [µM] | IC50 [7] [µM] | MIC [8] | MIC [1] | MIC [9] [µM] | IC50 [10] [µM] | IC50 [2] | IC50 [11] [µM] | MIC [12] [µM] |
| --- | --- | --- | --- | --- | --- | --- | --- | --- | --- | --- | --- | --- | --- | --- |
| CN(C)[C@@H]1C(O)=C(C(N)=O)C(=O)[C@@]2(O)C(O)=C3C(=O)c4c(O)cccc4[C@@](C)(O)[C@H]3C[C@@H]12 [TETRACYCLINE] | > 500 | 143 | ≥ 500 | 62.5 (≈ 27.8 µg/mL) | 5.7 | 26.4 |  |  |  |  |  |  |  |  |
| C[C@@H]1C[C@@H]([C@H](O)CC2CC(=O)NC(=O)C2)C(=O)[C@@H](C)C1 [CYCLOHEXIMIDE] |  |  |  |  |  |  | 0.04 | 1 µM (≈ 0.281 µg/mL) |  |  |  |  |  |  |
| CCCCCCCCCCC[C@H](O)[C@H](C)N |  |  | 32.6 (≈ 7.48 µg/mL) | 65.1 (≈ 14.9 µg/mL) | 17 |  | 17.1 | inactive | inactive | 32.7 (≈ 7.5 µg/mL) | 8.8 | Not Active | 18 | 32.7 (≈ 7.5 µg/mL) |
